Measurements reported in ChEMBL document CHEMBL4024792, “(N-Hydroxycarbonylbenylamino)quinolines as Selective Histone Deacetylase 6 Inhibitors Suppress Growth of Multiple Myeloma in Vitro and in Vivo” (J Med Chem, 2018).
The source made the active and inactive calls. The rule behind the calls is not given here.

Experiments:
[1] = Intrinsic clearance in beagle dog hepatocytes at 10 uM by LC-MS/MS analysis; type: ADME, cell-based, Canis lupus familiaris, Hepatocyte; conditions: read-out: CLH
In short: (§1)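 Cryopreserved hepatocytes (Sprague-Dawley rat, beagle dog, human) incubated with compound at 10 µM, 37 °C, for up to 4 h. About 0.5×10^6 cells/well for rat and dog, 0.24×10^6 for human.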

[2] = test system: U-266; experiment: Cell cycle arrest in human U266 cells assessed as accumulation at S phase at 5 uM after 24 hrs by propidium iodide staining based flow cytometry (reference value: 14.05%); type: functional
[3] = test system: RPMI-8226; experiment: Cell cycle arrest in human RPMI8226 cells assessed as accumulation at S phase at 5 uM after 24 hrs in presence of bortezomib by propidium iodide staining based flow cytometry (reference value: 19.53%); type: functional
[4] = test system: NCI-H929; experiment: Cell cycle arrest in human NCI-H929 cells assessed as accumulation at G2/M phase at 5 uM after 24 hrs in presence of bortezomib by propidium iodide staining based flow cytometry (reference value: 31.63%); type: functional
[5] = test system: RPMI-8226; experiment: Induction of apoptosis in human RPMI8226 cells at 5 uM after 24 hrs in presence of bortezomib by Annexin V/propidium iodide staining based flow cytometry; type: functional, cell-based
[6] = test system: U-266; experiment: Cell cycle arrest in human U266 cells assessed as accumulation at G2/M phase at 5 uM after 24 hrs by propidium iodide staining based flow cytometry (reference value: 35.13%); type: functional
[7] = test system: Mus musculus; experiment: Toxicity in Balb/c mouse assessed as change in body weight at 50 to 200 mg/kg, ip administered once daily for 1 week measured for 1 week; type: organism-based; conditions: in vivo, 168 h
In short: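 Male 8-week balb/c mice, ten per dose, given compound ip once daily for 7 days at 50, 100 or 200 mg/kg, then monitored one week. Body weight recorded over 14 days. MTD = highest dose with no drug-related moribund state or death and weight loss under 20%.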

[8] = Stability in human hepatocytes assessed as parent compound remaining at 10 uM after 60 mins by LC-MS/MS analysis; type: ADME, cell-based, Hepatocyte; conditions: read-out: Stability; in short: as §1
[9] = test system: U-266; experiment: Cell cycle arrest in human U266 cells assessed as accumulation at sub-G1 phase at 5 uM after 24 hrs in presence of bortezomib by propidium iodide staining based flow cytometry (reference value: 10.76%); type: functional
[10] = Intrinsic clearance in human hepatocytes at 10 uM by LC-MS/MS analysis; type: ADME, cell-based, Hepatocyte; conditions: read-out: CLH; in short: as §1
[11] = test system: RPMI-8226; experiment: Cell cycle arrest in human RPMI8226 cells assessed as accumulation at G2/M phase at 5 uM after 24 hrs by propidium iodide staining based flow cytometry (reference value: 23.94%); type: functional
[12] = test system: NCI-H929; experiment: Cell cycle arrest in human NCI-H929 cells assessed as accumulation at sub-G1 phase at 5 uM after 24 hrs by propidium iodide staining based flow cytometry (reference value: 5.59%); type: functional
[13] = Apparent permeability from apical to basolateral side in human Caco2 cells assessed as drug recovery at 10 uM after 2 hrs by LC-MS/MS analysis; type: ADME, cell-based; conditions: Caco-2, read-out: Drug recovery
In short: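 Caco-2 cells seeded at 8.4 × 10^4 cells/cm2 on polycarbonate inserts for 21 days. For A→B, donor was apical (HBSS/MES pH 6.5, 10 µM compound) and receiver basolateral (HBSS/HEPES pH 7.4). For B→A, donor was basolateral (HBSS/HEPES pH 7.4, 10 µM) and receiver apical (HBSS/MES pH 6.5). Incubated at 37 °C for 2 h. Receiver sampled at 30, 60, 90 and 120 min, donor at 0 and 120 min.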

[14] = test system: NCI-H929; experiment: Cell cycle arrest in human NCI-H929 cells assessed as accumulation at G2/M phase at 5 uM after 24 hrs by propidium iodide staining based flow cytometry (reference value: 31.63%); type: functional
[15] = Half life in beagle dog hepatocytes at 10 uM by LC-MS/MS analysis; type: ADME, cell-based, Canis lupus familiaris, Hepatocyte
In short: (§2)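 Substrate depletion in cryopreserved hepatocytes (male SD rat, male beagle dog, human). Compound at 10 µM incubated at 37 °C for up to 4 h. Cell density approximately 0.5 × 10^6 hepatocytes/well for rat and dog, 0.24 × 10^6/well for human. Half-life and CLint derived from depletion; % remaining at 60 min also reported.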

[16] = test system: NCI-H929; experiment: Cell cycle arrest in human NCI-H929 cells assessed as accumulation at G0/G1 phase at 5 uM after 24 hrs by propidium iodide staining based flow cytometry (reference value: 49.39%); type: functional
[17] = Half life in Sprague-Dawley rat hepatocytes at 10 uM by LC-MS/MS analysis; type: ADME, cell-based, Hepatocyte; in short: as §2
[18] = test system: U-266; experiment: Cell cycle arrest in human U266 cells assessed as accumulation at G0/G1 phase at 5 uM after 24 hrs in presence of bortezomib by propidium iodide staining based flow cytometry (reference value: 40.29%); type: functional
[19] = test system: NCI-H929; experiment: Cell cycle arrest in human NCI-H929 cells assessed as accumulation at S phase at 5 uM after 24 hrs in presence of bortezomib by propidium iodide staining based flow cytometry (reference value: 13.5%); type: functional
[20] = test system: NCI-H929; experiment: Induction of apoptosis in human NCI-H929 cells at 5 uM after 24 hrs in presence of bortezomib by Annexin V/propidium iodide staining based flow cytometry; type: functional, cell-based
[21] = test system: Mus musculus; experiment: Toxicity in nude mouse xenografted with human RPMI8226 cells assessed as change in body weight at 30 mg/kg, iv or ip administered for 5 days followed by 2 days off for 35 days cotreated with bortezomib; type: organism-based; conditions: in vivo
In short: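 Male 8-week nude mice implanted sc with 1×10^7 RPMI 8226 cells, randomized at ~200 mm3 (n = 8). […] Vehicle: 0.5% EtOH/0.5% Cremophor in 5% dextran.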

O=C(NO)c1ccc(CNc2cccc3cccnc23)cc1
CLint scaled at 10 µM [1]: 39.6 mL/min/kg
Activity [2]: 6.12%
Activity [3]: 2.46%
Activity [4]: 1.73%
Activity [5]: Active
Activity [6]: 23.3%
Activity [7]: Non-Toxic
remaining at 1 h, 10 µM [8]: 86.4%
Activity [9]: 45.29%
CLint scaled at 10 µM [10]: 32.5 mL/min/kg
Activity [11]: 31.53%
Activity [12]: 24.71%
recovery at 2 h, 10 µM [13]: 72.2%
Activity [14]: 31.28%
half-life at 10 µM [15]: 1.97 h
Activity [16]: 35.59%
half-life at 10 µM [17]: 0.93 h
Activity [18]: 25.75%
Activity [19]: 8.6%
Activity [20]: Active
Activity [21]: Non-Toxic
